# Screening data from PubChem.
# Most compounds without a hit are left out; they make up all but 3% or so of the library.
# 5HT1E antag – antagonists of human 5-HT1E serotonin receptor; 65,000 tested, 0.99% active; CHO 5-HT1E Ga15 NFAT-bla reporter, FRET, antagonist; inhibition, % at 6 µM; AID 571;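 active = inhibition above a set limit, the mean inhibition across every tested compound plus 3 SD, cut at about 29% in these data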;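 also: signal is the 460 over 535 nm emission ratio of beta-lactamase substrate; 0% = agonist plus DMSO wells and 100% = wells without agonist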
# S1P3 ag – activates the human S1P3 receptor | Q99500 | S1P3 NFAT-BLA reporter cells, agonism, FRET ratio; relative to 1 µM S1P, basal subtracted | activation, % at 4.5 µM | 60,000 tested, 0.1% active;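 active = activation above the screen-wide mean plus 3 SD, cut at about 4.5% in these data, passing the limit was not always enough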
# Target sequence (Q99500 whole entry, looked up): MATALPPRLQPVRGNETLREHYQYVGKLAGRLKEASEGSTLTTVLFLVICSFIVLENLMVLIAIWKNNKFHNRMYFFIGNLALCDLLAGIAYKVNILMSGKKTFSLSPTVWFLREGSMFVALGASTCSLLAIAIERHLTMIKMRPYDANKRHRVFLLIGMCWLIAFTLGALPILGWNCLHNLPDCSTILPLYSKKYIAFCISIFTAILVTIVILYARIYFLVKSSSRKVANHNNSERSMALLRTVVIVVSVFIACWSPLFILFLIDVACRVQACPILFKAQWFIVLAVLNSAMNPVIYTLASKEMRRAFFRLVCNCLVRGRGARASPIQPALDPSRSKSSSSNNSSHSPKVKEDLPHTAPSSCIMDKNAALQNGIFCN
#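 Assay system: CHO cells stably expressing human S1P3, Gα16 and NFAT-β-lactamase reporter. Timing: overnight plating, 4 h compound 37 °C, 2 h substrate RT. Signal: β-lactamase FRET emission ratio 460/535 nm. Measure: percent activation versus median 1 µM S1P response, basal-subtracted, per plate. Repeats: primary screen single test, confirmation screen in triplicate.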
# 5HT1a ag – agonists of human 5-HT1a serotonin receptor | AID 567 | activation, % at 10 µM | P08908 | 65,000 tested, 0.56% active | CHO 5-HT1a Ga15 NFAT-bla reporter, FRET ratio; 0% basal, 100% maximal reference agonist;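 active = activation above the screen-wide mean activation plus 3 SD, cut at about 19% in these data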;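 also: 0% = DMSO wells and 100% = 5-CT at EC100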
# S1P1 ag-PAM – activates or potentiates agonism at human S1P1 receptor; P21453; S1P1 CRE-bla cells, forskolin, beta-lactamase FRET, potentiator mode; S1P1 agonist co-added at EC20, 2 nM; 100% = saturating reference agonist, 0% = basal; activation, % at 9.5 µM; 56,000 tested, 0.57% active;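 active = activation above a cutoff set at the mean activation of all tested compounds plus 3 SD, cut at about 54% in these data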;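 also: forskolin at 4 µM as EC80 and the EC20 agonist is SEW2871; 100% = SEW2871 at its EC100 plus forskolin at EC80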
# 5-HT1A blocker – antagonists of human 5-HT1a serotonin receptor; P08908; CHO 5-HT1a Ga15 NFAT-bla reporter, antagonist mode; inhibition, % at 10 µM; 62,000 tested, 0.68% active;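 active = inhibition above the mean of all tested compounds plus 3 SD, cut at about 43% in these data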;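 also: receptor stimulated by 5-CT agonist at 100 nM near EC80; beta-lactamase reporter measured by ratiometric fluorescence of a cleavable substrate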
# 5HT1E ag – agonists of human 5-HT1E serotonin receptor; activation, % at 6 µM; AID 574; 65,000 tested, 0.69% active; CHO 5-HT1E Ga15 NFAT-bla reporter, FRET; 0% DMSO wells, 100% control agonist wells;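 active = activation above a set limit, the screen-wide mean activation plus 3 SD, cut at about 8.5% in these data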;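 also: 100% = positive control agonist at 1 µM giving full maximal response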
# Active calls of the source: *; · = no result shown.
SMILES,5HT1E antag,S1P3 ag,5HT1a ag,S1P1 ag-PAM,5-HT1A blocker,5HT1E ag
Cc1c(=O)n(OCc2ccccc2F)c2ccccc2[n+]1[O-],-9,0,25*,-15,-4,-1
O=C(NCc1ccco1)Nc1ccc2nsnc2c1,14,-1,-2,-20,59*,-1
Cc1nc(NCc2ccco2)c2c3c(sc2n1)CCC3,14,-2,-2,-21,54*,0
c1coc(CNC2CCCCCCC2)c1,13,0,42*,2,5,-1
Cc1ccc(S(=O)(=O)C2(C(=O)Nc3ccc4c(c3)OCO4)CC2)cc1,-7,1,1,-14,0,0
CCCCn1c(CN2CCN(C(=O)OCC)CC2)nc2c1c(=O)n(C)c(=O)n2C,-1,0,1,-7,2,1
CC1S/C(=C(\C#N)C(=O)NCc2ccco2)N(c2ccc(F)cc2)C1=O (centres undefined),1,-1,-4,-16,8,1
CCN1CCN(Cc2ccc(OC)c(OCc3ccccc3)c2)CC1,-5,-1,-2,5,6,0
CSc1ncccc1C(=O)OCc1ccccc1F,-3,0,73*,25,-8,2
Nc1ccc2c(C(F)(F)F)cc(=O)oc2c1,42*,1,6,20,8,2
O=C(Nc1nc(=O)c2ccccc2s1)c1ccccc1,3,-3,0,-7,·,0
Clc1ccc(CCNc2ncnc3nc[nH]c23)cc1,-3,-2,3,85*,6,0
O=C(CC1SCCNC1=O)Nc1cccc(C(F)(F)F)c1 (centres undefined),9,0,-2,-3,8,-1
CC(C)(C)C1=C[C@@H](CO)C[C@@H](CO)C1,5,-1,0,0,8,-2
COc1ccc2cc(C(c3nnnn3C(C)(C)C)N3CCSCC3)c(=O)[nH]c2c1 (centres undefined),3,-1,0,0,-17,1
COc1ccc(CC(=O)Nc2nncs2)cc1OC,-5,0,-1,5,3,-1
O=S(=O)(NCCc1ccncc1)c1cc(Br)ccc1F,15,-1,1,17,-8,0
COC(=O)CC1NCCNC1=O (centres undefined),0,-1,-4,-9,5,0
COc1ccc2[nH]c(=O)c3c(c2c1)OC(C)(C)C=C3,24,-2,-1,99,60*,0
Cc1cc(NC(=O)CCCS(=O)(=O)c2nc(-c3cccs3)cc(C(F)(F)F)n2)no1,30*,-2,-4,36,98*,1
Cc1noc(C)c1COC(=O)c1cccc(S(=O)(=O)N2c3ccccc3CC2C)c1 (centres undefined),4,1,3,-2,-1,0
O=c1cc(-c2ccccc2)c2ccc(O)c(CN3CCCCC3)c2o1,15,-1,-1,2,6,0
N#Cc1c(NC(=O)CCC(=O)O)sc2c1CCCC2,-6,-2,-1,-4,·,0
COc1cc(C)c(S(=O)(=O)N2CCOCC2)cc1C(C)C,1,-1,-2,-37,3,0
COc1cc2c(C(=O)NCCCN3CCN(c4cccc(Cl)c4)CC3)cn(C)c(=O)c2cc1OC,12,·,12,·,5,16*
SMILES,5HT1E antag,S1P3 ag,5HT1a ag,S1P1 ag-PAM,5-HT1A blocker,5HT1E ag
CS(=O)(=O)c1ncc(Cl)c(C(=O)Nc2ccc(N3CCOCC3)cc2)n1,82*,1,-2,-10,81*,1
CCOC(=O)c1ccc(N=c2sc(C(=O)OC)cc(=O)n2CCCN2CCOCC2)cc1,40*,-2,0,25,32,-2
CC(C)(C)Cc1nnc(NS(=O)(=O)Cc2ccccc2)s1,15,-3,-2,12,9,-1
COc1cccc(-n2c(SCC#N)nnc2-c2cnccn2)c1,-2,0,-2,-25,-12,0
CCc1ccc(S(=O)(=O)NCc2cn3ccsc3n2)s1,-2,0,-2,-30,5,22*
CCOC(=O)N1CCN(C(=O)c2ccc(Cn3c(=S)[nH]c4cc5c(cc4c3=O)OCO5)cc2)CC1,29*,·,6,·,-4,-1
CN1CCN(Cc2cc(COCc3ccccc3)c3cccnc3c2O)CC1,48*,-3,-2,3,28,5
O=C(CC1(O)C(=O)N(Cc2ccccc2Cl)c2ccccc21)c1ccco1 (centres undefined),-2,-1,-1,·,-6,-1
COc1ccc(CCn2c(N)c(C(=O)NCc3ccco3)c3nc4ccccc4nc32)cc1OC,1,7.3*,1,-112,6,2
CC(C)c1ccc2oc(-c3cc(N)ccc3O)nc2c1,-2,-1,-8,64*,28,2
CCCCSc1nc(C)c(CC(=O)OC)c(=O)[nH]1,8,0,0,-3,6,-2
Nc1nonc1/C(=N/O)N1CCCC1,9,0,130*,8,17,-1
CN(C)CCCN1C(=O)C(=O)/C(=C(/O)c2ccc3c(c2)OCCO3)C1c1ccccn1 (centres undefined),2,-1,81*,4,-1,0
Cn1c(=O)[nH]c(=O)c2c1nc(Br)n2CCCSc1nc2ccccc2o1,34*,-2,3,-23,14,0
O=C(NCc1ccccc1)NC1(C(=O)N2CCN(c3ccccc3)CC2)CCCCC1,-3,0,3,-4,3,-1
CCOc1ccc(S(=O)(=O)Nc2ccc(Cl)cn2)c(C)c1C,-3,-1,0,43,14,-1
O=C(COC(=O)C1CCCN1S(=O)(=O)c1ccc(Cl)cc1)Nc1ccc2c(c1)OCO2 (centres undefined),2,-1,-2,-9,-3,0
Cc1c(C(=O)NCCc2ccccc2)oc2ccc(S(=O)(=O)N3CCOCC3)cc12,0,·,1,·,-4,0
Cc1c(O)c(CN2CCCCC2)cc2c3c(c(=O)oc12)CCC3,2,-2,3,-8,·,0
